Test results as given in ChEMBL document CHEMBL1275530, “Aspergillus fumigatus forms biofilms with reduced antifungal drug susceptibility on bronchial epithelial cells” (2008).
≈ marks a conversion by molar mass, not a printed value. *1 amine or outer side, *2 acyl side, *3 side chain or, on linkers, in order; H or OH if unused. Where a SMILES comes first, the peptide text is derived from it. Bridges are numbered along the chain shown (N, C = ends). [ ]: non-standard residue; d: D form. The star is where a group is joined. hTyr(3S-OH,4S-OH,3'-OSO3H) = N[C@H](C(=O)O)[C@H](O)[C@@H](O)c1ccc(O)c(OS(=O)(=O)O)c1; Orn(4R-OH,5R-OH) = O=C([C@H](C[C@@H](O)[C@@H](O)N[*:3])N[*:1])[*:2]; Pro(3S-OH,4S-Me) = C[C@H]1CN[C@H](C(=O)O)[C@H]1O; X1 = CCCCCOc1ccc(-c2cc(-c3ccc(C(=O)*)cc3)no2)cc1; Gln(3R-OH) = NC(=O)C[C@@H](O)[C@H](N)C(=O)O; Hyp = O=C(O)[C@@H]1C[C@@H](O)CN1

Tests used:
Format in all cases: functional
Aspergillus fumigatus [1] = assay: Antifungal activity against Aspergillus fumigatus ATCC 9197 grown as planktonic cell on 16HBE cell after 48 hrs by broth microdilution method; settings: ATCC 9197, 48 h
Procedure, shortened: (§1)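 CLSI M38-A broth microdilution on planktonic conidia, with drugs added at once and end points read at 24 h and 48 h. Ranges in μg/ml: AMB 0.06 to 32; liposomal AMB, voriconazole, posaconazole, itraconazole, caspofungin and micafungin 0.03 to 16. Inoculum was the same as in the XTT assay. Three repeats.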

Aspergillus fumigatus [2] = assay: Antifungal activity against Aspergillus fumigatus ATCC 9197 grown as planktonic cell on CFBE41o cell after 48 hrs by broth microdilution method; settings: ATCC 9197, 48 h; procedure, shortened: as §1
Aspergillus fumigatus [3] = assay: Antifungal activity against Aspergillus fumigatus ATCC 9197 grown as biofilm on 16HBE cell after 24 to 48 hrs by XTT assay
Procedure, shortened: (§2)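 Biofilm grown in PS 96-well plates on confluent 16HBE14o− (1) or CFBE41o− (2) cells on fibronectin/collagen coating. Conidia (10^6/ml) in MEM plus 10% FCS adhered 2 h at 37°C, 5% CO2. Drugs were added after 24–48 h of biofilm growth and incubated another 24 h and 48 h. Sessile MIC was read by XTT as 50% (MIC-2) or 90% (MIC-1) inhibition of metabolic activity versus drug-free control. CFU were also plated. Three repeats.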

Aspergillus fumigatus [4] = assay: Antifungal activity against Aspergillus fumigatus ATCC 9197 grown as biofilm on CFBE41o cell after 24 to 48 hrs by XTT assay; procedure, shortened: as §2
Aspergillus fumigatus [5] = assay: Antifungal activity against Aspergillus fumigatus ATCC 9197 grown as planktonic cell on polystyrene after 48 hrs by broth microdilution method; settings: ATCC 9197, 48 h; procedure, shortened: as §1
Aspergillus fumigatus [6] = assay: Antifungal activity against Aspergillus fumigatus ATCC 9197 grown as biofilm on polystyrene after 24 to 48 hrs by XTT assay
Procedure, shortened: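 Biofilm was formed on polystyrene without epithelial cells, starting from 10^6 conidia/ml in MEM plus 10% FCS. Drugs were added after 24–48 h of biofilm growth. After a further 24 h and 48 h, XTT reduction gave MICs at 50% and 90% inhibition of metabolic activity relative to a drug-free control.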

| MIC50 (Aspergillus fumigatus [1]) [µg/mL] | MIC90 (Aspergillus fumigatus [1]) [µg/mL] | MIC50 (Aspergillus fumigatus [2]) [µg/mL] | MIC90 (Aspergillus fumigatus [2]) [µg/mL] | MIC50 (Aspergillus fumigatus [3]) [µg/mL] | MIC90 (Aspergillus fumigatus [3]) [µg/mL] | MIC50 (Aspergillus fumigatus [4]) [µg/mL] | MIC90 (Aspergillus fumigatus [4]) [µg/mL] | MIC50 (Aspergillus fumigatus [5]) [µg/mL] | MIC90 (Aspergillus fumigatus [5]) [µg/mL] | MIC50 (Aspergillus fumigatus [6]) [µg/mL] | MIC90 (Aspergillus fumigatus [6]) [µg/mL] | Compound |
| --- | --- | --- | --- | --- | --- | --- | --- | --- | --- | --- | --- | --- |
| 0.5 (≈ 0.394 µM) | 1 (≈ 0.787 µM) | 0.5 (≈ 0.394 µM) | 1 (≈ 0.787 µM) | > 8 | > 8 | > 8 | > 8 | – | – | – | – | CCCCCOc1ccc(-c2cc(-c3ccc(C(=O)N[C@H]4C[C@@H](O)[C@@H](O)NC(=O)[C@@H]5[C@@H](O)[C@@H](C)CN5C(=O)[C@H]([C@H](O)CC(N)=O)NC(=O)[C@H]([C@H](O)[C@@H](O)c5ccc(O)c(OS(=O)(=O)O)c5)NC(=O)[C@@H]5C[C@@H](O)CN5C(=O)[C@H]([C@@H](C)O)NC4=O)cc3)no2)cc1 [MICAFUNGIN] (X1-[Orn(4R-OH,5R-OH)]T[Hyp][hTyr(3S-OH,4S-OH,3'-OSO3H)][Gln(3R-OH)][Pro(3S-OH,4S-Me)]; lactam 1-C) |
| 0.5 (≈ 0.541 µM) | 1 (≈ 1.08 µM) | 0.5 (≈ 0.541 µM) | 1 (≈ 1.08 µM) | 2 (≈ 2.16 µM) | 4 (≈ 4.33 µM) | 4 (≈ 4.33 µM) | 8 (≈ 8.66 µM) | 1 (≈ 1.08 µM) | 1 (≈ 1.08 µM) | 8 (≈ 8.66 µM) | 16 (≈ 17.3 µM) | C[C@@H]1[C@H](O)[C@@H](C)/C=C/C=C/C=C/C=C/C=C/C=C/C=C/[C@H](O[C@@H]2O[C@H](C)[C@@H](O)[C@H](N)[C@@H]2O)C[C@@H]2O[C@](O)(C[C@@H](O)C[C@@H](O)[C@H](O)CC[C@@H](O)C[C@@H](O)CC(=O)O[C@H]1C)C[C@H](O)[C@H]2C(=O)O [AMPHOTERICIN B] |
| 0.125 (≈ 0.177 µM) | 0.25 (≈ 0.354 µM) | 0.125 (≈ 0.177 µM) | 0.25 (≈ 0.354 µM) | 1 (≈ 1.42 µM) | 1 (≈ 1.42 µM) | 1 (≈ 1.42 µM) | 2 (≈ 2.83 µM) | 0.5 (≈ 0.709 µM) | 1 (≈ 1.42 µM) | 2 (≈ 2.83 µM) | 4 (≈ 5.67 µM) | CCC(C)n1ncn(-c2ccc(N3CCN(c4ccc(OCC5COC(Cn6cncn6)(c6ccc(Cl)cc6Cl)O5)cc4)CC3)cc2)c1=O (stereo unspecified) [ITRACONAZOLE] |
| 0.5 (≈ 0.457 µM) | 1 (≈ 0.915 µM) | 0.5 (≈ 0.457 µM) | 1 (≈ 0.915 µM) | > 8 | > 8 | > 8 | > 8 | – | – | – | – | CC[C@H](C)C[C@H](C)CCCCCCCCC(=O)N[C@H]1C[C@@H](O)[C@@H](NCCN)NC(=O)[C@@H]2[C@@H](O)CCN2C(=O)[C@H]([C@H](O)CCN)NC(=O)[C@H]([C@H](O)[C@@H](O)c2ccc(O)cc2)NC(=O)[C@@H]2C[C@@H](O)CN2C(=O)[C@H]([C@@H](C)O)NC1=O [CASPOFUNGIN] |

| Compound | MIC50 (Aspergillus fumigatus [1]) [µg/mL] | MIC90 (Aspergillus fumigatus [1]) [µg/mL] | MIC50 (Aspergillus fumigatus [2]) [µg/mL] | MIC90 (Aspergillus fumigatus [2]) [µg/mL] | MIC50 (Aspergillus fumigatus [3]) [µg/mL] | MIC90 (Aspergillus fumigatus [3]) [µg/mL] | MIC50 (Aspergillus fumigatus [4]) [µg/mL] | MIC90 (Aspergillus fumigatus [4]) [µg/mL] | MIC50 (Aspergillus fumigatus [5]) [µg/mL] | MIC90 (Aspergillus fumigatus [5]) [µg/mL] | MIC50 (Aspergillus fumigatus [6]) [µg/mL] | MIC90 (Aspergillus fumigatus [6]) [µg/mL] |
| --- | --- | --- | --- | --- | --- | --- | --- | --- | --- | --- | --- | --- |
| CC[C@@H]([C@H](C)O)n1ncn(-c2ccc(N3CCN(c4ccc(OC[C@@H]5CO[C@@](Cn6cncn6)(c6ccc(F)cc6F)C5)cc4)CC3)cc2)c1=O [POSACONAZOLE] | 0.125 (≈ 0.178 µM) | 0.125 (≈ 0.178 µM) | 0.125 (≈ 0.178 µM) | 0.125 (≈ 0.178 µM) | 1 (≈ 1.43 µM) | 1 (≈ 1.43 µM) | 1 (≈ 1.43 µM) | 2 (≈ 2.85 µM) | – | – | – | – |
| C[C@@H](c1ncncc1F)[C@](O)(Cn1cncn1)c1ccc(F)cc1F [VORICONAZOLE] | 0.125 (≈ 0.358 µM) | 0.125 (≈ 0.358 µM) | 0.125 (≈ 0.358 µM) | 0.125 (≈ 0.358 µM) | 1 (≈ 2.86 µM) | 1 (≈ 2.86 µM) | 1 (≈ 2.86 µM) | 2 (≈ 5.73 µM) | – | – | – | – |
